Bioassay records (PubChem BioAssay)
Most compounds without a hit are left out; they make up all but 0.55% or so of the library.
OXTR potentiate: human OXTR potentiation; AID 2445; activation, % at 3 µM; P30559; 320,000 compounds, 0.061% hits; CHO-OTR cells, Fluo-8 calcium fluorescence, potentiator mode; 0% = oxytocin EC15, 100% = EC100;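 active means activation above that plate's cutoff, the mean activation of tested compounds plus 3 SD, cut at about 6.6% in these data, passing the limit was not always enough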
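Material: CHO-OTR cells, human receptor; compound dosing: single dose, 3.0 µM nominal final compound concentration; schedule: 6 min compound pre-incubation at room temperature, 100 s kinetic read; measured by: kinetic Fluo-8 calcium fluorescence; read-out basis: % activation vs EC15 and EC100 oxytocin; controls: EC15 oxytocin alone as 0%, 75 nM oxytocin as 100%; replicates: singlicate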
TRPML3 ag: activates the human TRPML3 channel; Q8TDD5; HEK293 TRPML3-YFP, Fluo-8 calcium fluorescence; 100% = the carbachol control signal; activation, % at 3 µM; 220,000 compounds, 0.29% hits; AID 1448;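 active means activation above its plate's cutoff, the mean activation of the plate's test wells plus 3 SD, cut at about 12% in these data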
Target sequence (Q8TDD5 whole entry, looked up): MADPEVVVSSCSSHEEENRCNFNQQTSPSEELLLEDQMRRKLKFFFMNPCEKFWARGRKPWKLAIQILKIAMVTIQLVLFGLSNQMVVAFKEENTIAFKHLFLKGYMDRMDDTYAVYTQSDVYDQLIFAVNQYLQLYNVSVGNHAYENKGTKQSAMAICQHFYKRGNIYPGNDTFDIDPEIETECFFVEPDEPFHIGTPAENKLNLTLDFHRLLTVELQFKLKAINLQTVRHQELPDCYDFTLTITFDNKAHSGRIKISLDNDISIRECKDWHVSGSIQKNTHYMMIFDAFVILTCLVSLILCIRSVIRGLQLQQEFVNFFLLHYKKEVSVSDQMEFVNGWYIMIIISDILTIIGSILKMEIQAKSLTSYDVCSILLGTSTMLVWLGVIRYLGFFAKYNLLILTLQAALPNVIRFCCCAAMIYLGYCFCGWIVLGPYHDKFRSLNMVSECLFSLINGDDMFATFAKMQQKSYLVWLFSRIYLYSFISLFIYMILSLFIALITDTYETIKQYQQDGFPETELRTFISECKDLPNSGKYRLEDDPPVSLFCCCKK
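Test system – HEK293 line with stable expression of human TRPML3-YFP channel · Control set – carbachol 87 µM final as high control (100%), DMSO as low control (0%) · Signal – Fluo-8 calcium dye fluorescence, ex 470-495, em 515-575 nm · Incubation – 1-h 37 °C dye load, 5-s basal, 120-s post-compound reads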
TRPN1 ag: zebrafish TRPN1 (NompC) channel agonism. HEK293 zebrafish TRPN1-YFP, Fluo-8 calcium fluorescence; 100% = response to 87 µM carbachol. activation, % at 3 µM. 220,000 compounds, 0.18% hits;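 active means activation above its plate's cutoff, the mean activation of test wells on that plate plus 3 SD, cut at about 19% in these data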
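Material: zebrafish TRPN1-YFP in HEK293 cells; Doses: single test compound dose, 3 µM nominal, 0.3% DMSO; Timing: dye loading 1 h at 37 °C, then 30 min room temperature; Technique: intracellular calcium fluorescence with Fluo-8; Benchmarks: high carbachol 87 µM, low DMSO alone.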
OXTR agonist: activates the human oxytocin receptor | P30559 | CHO-OTR cells, Fluo-8 calcium fluorescence; normalized: DMSO 0%, oxytocin 100% | activation, % at 3 µM | 320,000 compounds, 0.32% hits | AID 2435;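 active means activation above the mean of all tested compounds plus 3 SD, cutoff set per screening run, cut at about 20% in these data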;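 further: peak over basal fluorescence ratio from a 100 s FLIPR kinetic read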
V1aR counter: counter-screen for oxytocin receptor agonists: human V1a receptor agonists | P37288 | CHO-V1R cells, Fluo-8 calcium fluorescence, agonist mode; 0% DMSO, 100% 3 nM vasopressin | activation, % at 3 µM | 320,000 compounds, 0.25% hits;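 active means activation above the mean activation of all tested compounds plus 3 SD, per screening run, cut at about 20% in these data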;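 further: signal is peak over basal fluorescence ratio across a 100 second FLIPR read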
OXTR ag confirm: human OXTR agonism, confirmation. shares compounds with OXTR agonist. CHO-OTR cells, Fluo-8 calcium fluorescence, agonist. activation, % at 3 µM. 390 compounds, 20% hits. AID 434963;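 active means mean activation above about 20% derived from the earlier single-dose screen, limit read from the data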;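 further: peak over minimum fluorescence ratio per well during a 100 second FLIPR read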
V1aR counter 3x: activates V1a receptor in oxytocin agonist counter-screen; shares compounds with OXTR agonist; CHO-V1R cells, Fluo-8 calcium fluorescence; activation, % at 3 µM; 390 compounds, 10% hits; AID 434991;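 active means mean activation over triplicate exceeds the hit threshold set in the earlier primary screen, cut at about 20% in these data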;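 further: peak over basal fluorescence ratio within a 100 second read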
Hits are given with their value; . = inactive; / = no result shown.

SMILES	OXTR potentiate	TRPML3 ag	TRPN1 ag	OXTR agonist	V1aR counter	OXTR ag confirm	V1aR counter 3x
Fc1ccc2[nH]c3c(NCc4ccccc4)ncnc3c2c1	.	/	/	24	.	.	.
COc1ccc(S(=O)(=O)N2CCCC2)cc1Br	.	/	/	.	.	/	/
Cc1cc(=O)oc2cc(OCC(=O)Nc3ccccc3C(=O)O)ccc12	.	/	/	.	.	/	/
COc1cccc2c1C(=O)c1c(O)c3c(c(O)c1C2=O)C[C@@](O)(C(=O)CO)C[C@@H]3O[C@H]1C[C@H](N)[C@@H](O)[C@H](C)O1	.	/	/	23	.	.	.
CCCN1C=CC(=CC=C(C#N)C#N)C=C1	.	.	.	21.1	.	23.2	35.5
COc1ccc(C2c3cc(OC)c(OC)cc3CCN2C(=O)c2ccccc2Br)cc1OC (configuration not stated)	.	/	/	.	.	/	/
OCCN1CCN(C2CCC(c3ccc(F)cc3)c3ccc(F)cc32)CC1 (configuration not stated)	.	/	/	31	.	.	.
CCCCN(C(=O)c1ccc(-c2ccc(Cl)cc2)o1)c1c(N)n(CCC)c(=O)[nH]c1=O	.	/	/	.	.	/	/
CC1CN(c2ccc([N+](=O)[O-])c(NCCOc3ccccc3)c2)CC(C)N1 (configuration not stated)	.	/	/	24	.	.	.
COC(=O)c1ccc(CNC(=O)Cn2cnc3c(OCc4ccccc4)ncnc32)cc1	.	/	/	.	.	/	/
CN(C)C(=S)c1ccccc1	.	.	.	.	.	/	/
COc1ccc2nc(NC(=O)c3ccccc3O)sc2c1	.	/	/	20	.	.	.
Cc1cc(C)c(S(=O)(=O)N2CCN(S(=O)(=O)N3CCOCC3)CC2)c(C)c1	.	/	/	.	.	/	/
CN1CCc2c(sc(NC(=O)c3cc(Cl)sc3Cl)c2C(N)=O)C1	.	/	/	.	.	/	/
Cc1[nH]c2ccccc2c1C(=O)CSc1ccc(Cl)cc1	.	.	.	.	.	/	/
O=C(O)c1cc(S(=O)(=O)N2CC=C(c3ccccc3)CC2)ccc1O	.	/	/	.	.	/	/
COC(=O)C(NC(=O)c1ccccc1C)(Nc1ncc(S(=O)(=O)c2ccc([N+](=O)[O-])cc2)s1)C(F)(F)F (configuration not stated)	.	.	.	26	.	.	.
O=[N+]([O-])c1ccc(NC(=S)NCc2ccc(F)cc2)cc1	.	/	/	22	.	.	.
Cc1[nH]n(-c2ccc(Cl)cc2)c(=O)c1C=Nc1ccc(S(=O)(=O)N2CCOCC2)cc1	.	.	.	22.1	.	.	.
N#C/C(=C\c1ccc(N2CCOCC2)o1)C(=O)NCCc1ccccc1	.	13.6	25.5	21.2	.	23.5	45.8
CCCCNC(=O)CCCn1c(=S)[nH]c2cc3c(cc2c1=O)OCO3	.	.	.	22	.	.	.
COC(=O)C1=C(C)N(Cc2ccccc2)C(=NCc2ccccc2)N[C@H]1c1cccc(C(F)(F)F)c1	.	/	/	21.7	.	.	.
O=C(Nc1ccc(OCc2ccccc2)cc1)c1ccccc1	.	.	.	.	.	/	/
COc1cc(CNCCc2ccc(F)cc2)ccc1OCc1ccc(Cl)nc1	.	.	.	22	.	.	.
CC(C)c1ccc(/C=C2\CC/C(=C\C=N\N(C)C)C2=O)cc1	.	.	.	.	.	/	/
SMILES	OXTR potentiate	TRPML3 ag	TRPN1 ag	OXTR agonist	V1aR counter	OXTR ag confirm	V1aR counter 3x
CN1CCN(C2Cc3ccccc3Sc3ccc(Cl)cc32)CC1 (configuration not stated)	.	/	/	.	.	/	/
CCN(CC(=O)Nc1c(F)cccc1F)C(=O)c1ccc(C#N)cc1	.	/	/	.	.	/	/
Cc1ccccc1OCCNc1cc(N2CC(C)NC(C)C2)ccc1[N+](=O)[O-] (configuration not stated)	.	.	.	20	.	.	.
COc1ccc(OCC(O)CNCCOc2ccccc2OC)c(C(C)(C)C)c1 (configuration not stated)	.	/	/	22.4	.	.	.
CCOc1ccc(NS(=O)(=O)c2ccc(C(=O)NCC3(N(C)C)CCCCC3)cc2)cc1	.	/	/	24.0	.	.	.
O=C(NCC1CCN(Cc2cccc(Cl)c2)CC1)Nc1ccc(Cl)cc1	.	/	/	23	.	.	.
COc1ccc(NC2CCCN(C(=O)c3ccc4[nH]c(C)c(C)c4c3)C2)cc1 (configuration not stated)	.	/	/	.	.	/	/
N#C/C(=C(/O)c1ccc(Cl)c([N+](=O)[O-])c1)c1nc2ccccc2[nH]1	.	.	.	26	.	.	.
CC1(c2ccc(OC(F)F)cc2)NC(=O)N(CC(=O)NC2CCCCC2)C1=O (configuration not stated)	.	.	.	.	.	/	/
COc1ccc(S(=O)(=O)N2CCC(C)CC2)cc1OC	.	/	/	.	.	/	/
COc1ccc(NC(=O)COC(=O)C2CC2)cc1S(=O)(=O)N1CCCCC1	.	/	/	.	.	/	/
COCCNC(=O)/C(C#N)=C/c1ccc(N2CCOCC2)o1	.	.	.	.	.	/	/
COc1cc(C)nc(N(Cc2ccccc2)S(=O)(=O)c2ccccc2)n1	.	.	.	.	.	/	/
COc1ccc(C)cc1NC(=O)c1cc(S(=O)(=O)N2CCCCC2)ccc1N1CCOCC1	.	/	/	.	.	/	/
CCC1(c2ccc(F)cc2)NC(=O)N(CC(=O)N2c3ccccc3CC2C)C1=O (configuration not stated)	.	/	/	28.5	.	.	.
Cc1nc2c(c(=O)c3ccccc3n2C)c(=O)n1C1CCCCCC1	.	.	.	20.4	.	.	.
Cc1ccccc1NC(=O)c1nnn(-c2ccc3c(c2)OCCO3)c1N	.	/	/	21	.	.	.
O=C(COC(=O)c1cc(S(=O)(=O)N2CCCC2)ccc1O)Nc1ccc(SC(F)F)cc1	.	/	/	21	.	.	.
Cc1ccc(CNC(=O)c2cccnc2Sc2cccc(Cl)c2)cc1	.	.	.	.	.	/	/
Cn1c2ccccc2c(=O)c2c(=O)n(C3CCCCCC3)c(C3CCCCC3)nc21	/	.	.	/	/	/	/
Cc1ccc(CN2C(=O)N/C(=C\c3ccc(N4CCOCC4)cc3)C2=O)cc1	.	.	.	.	.	/	/
COc1ccccc1N(CC(=O)NCc1ccccc1C)S(=O)(=O)c1ccc(C)cc1	.	/	/	.	.	/	/
COc1ccc(C(=O)/C(C#N)=N/Nc2ccc([N+](=O)[O-])cc2)cc1	.	.	.	20	.	.	.
